According to ChEMBL document CHEMBL3352184, “6-Deoxy-13-hydroxy-8,11-dione-dihydrogranaticin B, an intermediate in granaticin biosynthesis, from Streptomyces sp. CPCC 200532” (J Nat Prod, 2014):
Active and inactive are the calls of the source. The calls are words filed in the database; no cut-off is given here.

What was measured:
[1] = tested on: A549; experiment: Cytotoxicity against human A549 cells by MTT assay; type: functional, cell-based
Outline: (§1)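 MTT read-out on cancer cell lines exposed to a series of concentrations per compound (ranges spanning roughly 0.6–372.1 μM); compounds dissolved in DMSO, final DMSO 0.1%.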

[2] = Cytotoxicity against human HCT116 cells by MTT assay; type: functional, cell-based; conditions: HCT-116; outline: as §1
[3] = tested on: HeLa; experiment: Cytotoxicity against human HeLa cells by MTT assay; type: functional, cell-based; outline: as §1
[4] = tested on: HepG2; experiment: Cytotoxicity against human HepG2 cells by MTT assay; type: functional, cell-based; outline: as §1
[5] = tested on: Bacillus subtilis; experiment: Antibacterial activity against Bacillus subtilis CMCC 63501 after 16 to 18 hrs by filter paper disk assay; type: functional, organism-based

Compound: C[C@@H]1O[C@H]2CC(=O)O[C@H]2C2=C1C(=O)c1c(O)c3c(c(O)c1C2=O)[C@H]1C[C@@H](O[C@H]2CC[C@H](O)[C@H](C)O2)[C@@]3(O)[C@@H](C)O1 [GRANATICIN B]
- IC50 [1]: 1.9 µM
- IC50 [2]: 14.8 µM
- IC50 [3]: 1.6 µM
- IC50 [4]: 5.8 µM
- Activity [5]: Active

Compound: C[C@@H]1O[C@@H](CC(=O)O)Cc2cc3c(c(O)c21)C(=O)C1=C(C3=O)[C@H]2C[C@@H](O[C@H]3CC[C@H](O)[C@H](C)O3)[C@@]1(O)[C@@H](C)O2
- IC50 [1]: 37.6 µM
- IC50 [2]: 13.1 µM
- IC50 [3]: 20.2 µM
- IC50 [4]: 18.8 µM

Compound: C[C@@H]1O[C@@H](CC(=O)O)CC2=C1C(=O)c1c(O)c3c(c(O)c1C2=O)[C@H]1C[C@@H](O[C@H]2CC[C@H](O)[C@H](C)O2)[C@@]3(O)[C@@H](C)O1
- Activity [5]: Active

Compound: C[C@@H]1O[C@H]2CC(=O)O[C@H]2C2=C1C(=O)c1c(O)c3c(c(O)c1C2=O)[C@H]1C[C@@H](O)[C@]3(O)[C@@H](C)O1
- IC50 [1]: 1.3 µM
- IC50 [2]: 11 µM
- IC50 [3]: 0.7 µM
- IC50 [4]: 6.6 µM

Compound: C[C@@H]1O[C@@H](CC(=O)O)Cc2cc3c(c(O)c21)C(=O)C1=C(C3=O)[C@H]2C[C@@H](O)[C@@]1(O)[C@@H](C)O2
- IC50 [1]: 197 µM
- IC50 [2]: 179 µM
- IC50 [3]: 297 µM
- IC50 [4]: 148 µM
